How the values were obtained:
[1] = Plasma concentration in Sprague-Dawley rat at 5 mg/kg, po after 4 hrs by LC-MS/MS analysis; type: ADME, organism-based; parameters: dose 5 mg/kg, route oral
Summary of the method: (§1)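 Male Sprague-Dawley rats fitted with jugular catheters, fed, three per compound, dosed orally at 5 mg/kg. Vehicle was 1% CMC/0.2% Tween80 in water, or 80% PEG 400/20% pH 2 30 mM citric acid, depending on compound. Serial heparinized blood taken at 1, 2, 4 and 6 h. Plasma proteins precipitated with acetonitrile; compound quantified by LC/MS/MS in MRM mode.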

[2] = Plasma concentration in Sprague-Dawley rat at 5 mg/kg, po after 1 hr by LC-MS/MS analysis; type: ADME, organism-based; parameters: dose 5 mg/kg, route oral; summary of the method: as §1
[3] = Plasma concentration in Sprague-Dawley rat at 5 mg/kg, po after 2 hrs by LC-MS/MS analysis; type: ADME, organism-based; parameters: dose 5 mg/kg, route oral; summary of the method: as §1
[4] = Aqueous solubility at pH 7.4; type: physicochemical

Row | SMILES | concentration at 4 h [1] [nM] | concentration at 1 h [2] [nM] | concentration at 2 h [3] [nM] | solubility [4] [µg/mL]
1 | CS(=O)(=O)c1ccc(C(CCNC(=O)c2ccc(C#N)cc2)c2ccc(F)cc2)cc1 (stereo not given) | 3600 |  |  | 
2 | O=C(NCCC(c1ccc(F)cc1)c1ccc(F)cc1)c1ccc(OCC(F)(F)F)nc1 | 100 | 300 | 200 | < 0.1
